Results: ChEMBL document CHEMBL1125776, “Enantioselective and diastereoselective hydroxylation of bufuralol. Absolute configuration of the 7-(1-hydroxyethyl)-2-[1-hydroxy-2-(tert-butylamino)ethyl]benzofurans, the benzylic hydroxylation metabolites” (J Med Chem, 1991)

Assays:
[1] = species: Rattus norvegicus; assay: Compound was tested for the rate of formation in rat liver microsomes; type: functional
Outline: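 Liver microsomes from male Sprague-Dawley rats (~150 g) prepared at 0-4 °C. Incubated with (1'R)- or (1'S)-bufuralol 200 μM, 3 mg protein, NADP+ 1 mM, glucose 6-phosphate 20 mM, MgCl2 10 mM, G6PDH 5 units, 0.20 M phosphate pH 7.4, 37 °C, 30 min. Alcohol diastereomers derivatized with (R)-PEIC, reversed-phase HPLC at 248 nm against internal standard, calibration 10-60 μg.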

[2] = species: Homo sapiens; assay: Compound was tested for the rate of formation in human liver microsomes 112; type: functional
Outline: (§1)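 Human liver microsomes from frozen bank tissue, washed and resuspended in 100 mM potassium phosphate/20% glycerol/1 mM EDTA, pH 7.4. Incubated with (1'R)- or (1'S)-bufuralol 200 μM, 3 mg protein, NADP+ 1 mM, glucose 6-phosphate 20 mM, MgCl2 10 mM, G6PDH 5 units, 0.20 M phosphate pH 7.4, 37 °C, 30 min. Benzylic alcohols derivatized with (R)-PEIC, reversed-phase HPLC at 248 nm against internal standard, calibration 2-10 μg.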

[3] = species: Homo sapiens; assay: Compound was tested for the rate of formation in human liver microsomes 108; type: functional; outline: as §1
[4] = species: Homo sapiens; assay: Compound was tested for the rate of formation in human liver microsomes 116; type: functional; outline: as §1
[5] = species: Homo sapiens; assay: Compound was tested for the rate of formation in human liver microsomes 114; type: functional; outline: as §1
[6] = species: Homo sapiens; assay: Mean of rate of formation in all human liver microsomes.; type: functional, organism-based; design: unit not given here; outline: as §1

In the case of `C[C@H](O)c1cccc2cc([C@H](O)CNC(C)(C)C)oc12`, the Rate of formation (pM min-1 (mg of protein)-1) [1] is reported as 500, the Rate of formation (pM min-1 (mg of protein)-1) [2] is reported as 136 and the Rate of formation (pM min-1 (mg of protein)-1) [3] is reported as 363. The Rate of formation (pM min-1 (mg of protein)-1) [4] was 355, the Rate of formation (pM min-1 (mg of protein)-1) [5] was 211 and the Mean [6] was 266.

`C[C@@H](O)c1cccc2cc([C@H](O)CNC(C)(C)C)oc12` was tested, and the Rate of formation (pM min-1 (mg of protein)-1) [1] was 2270, the Rate of formation (pM min-1 (mg of protein)-1) [2] was 54.5 and the Rate of formation (pM min-1 (mg of protein)-1) [3] was 74.5. For the same molecule, the Rate of formation (pM min-1 (mg of protein)-1) [4] was 75.3, the Rate of formation (pM min-1 (mg of protein)-1) [5] was 61.7 and the Mean [6] was 66.5.

`C[C@H](O)c1cccc2cc([C@@H](O)CNC(C)(C)C)oc12` was tested, and the Rate of formation (pM min-1 (mg of protein)-1) [1] was 96.1, the Rate of formation (pM min-1 (mg of protein)-1) [2] was 32 and the Rate of formation (pM min-1 (mg of protein)-1) [3] was 101. For the same molecule, the Rate of formation (pM min-1 (mg of protein)-1) [4] was 74.9, the Rate of formation (pM min-1 (mg of protein)-1) [5] was 58.8 and the Mean [6] was 66.6.

For `C[C@@H](O)c1cccc2cc([C@@H](O)CNC(C)(C)C)oc12`, the Rate of formation (pM min-1 (mg of protein)-1) [1] was 741, the Rate of formation (pM min-1 (mg of protein)-1) [2] was 48.9 and the Rate of formation (pM min-1 (mg of protein)-1) [3] was 86.5. The Rate of formation (pM min-1 (mg of protein)-1) [4] was 83.3, the Rate of formation (pM min-1 (mg of protein)-1) [5] was 62.1 and the Mean [6] was 70.2.
